Measurements from PMC5756543 (The Journal of Nutritional Biochemistry, 2017).
One block for each compound: values may come before it.

How the values were obtained:
Caco-2 cells [1] = assay: HT transport and phase II metabolism across differentiated Caco-2 monolayers; type: in vitro ADME, human; conditions: for rate of appearance of HT conjugate in apical compartment / rate of appearance of HT conjugate in basal compartment: 20 μM HT apical, HT-7-sul as HT-3′-sul equivalents; for decrease of HT-3′-glu 2 formation: acetate: in both compartments; for effect on efflux of HT-7-glu to both compartments: chronic treatment 1 mM 14 days (discussion)
Method in brief: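 Caco-2 monolayers on transwells were pretreated apically with 1 mM SCFA/lactate or mix from day 7 to day 21–23. Cells were equilibrated in HBSS (1.8 mM CaCl2, pH 7.4) for 30 min at 37°C, and monolayers below 930 Ω cm2 TEER were discarded. Apical 20 µM test compound was applied for 1 h. Both compartments were sampled with 100 µM ascorbic acid and analysed by LC-MS/MS MRM (daidzein internal standard, matrix-matched calibration). n=6 in duplicate; t test.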

UGT1A protein = UGT1A protein abundance by ProteinSimple WES in Caco-2 cells; type: cell-based, human; conditions: 1 mM 14 days; for decrease of UGT1A protein levels: vs control; for effect on UGT1A protein: vs control (discussion)
MCT4 (SLC16A3) mRNA = assay: MCT4 gene expression by ddPCR in Caco-2 cells; type: cell-based, human; conditions: vs control; for increase of MCT4 mRNA: 1 mM 14 days (mix 0.25 mM each), n=4
Method in brief: (§1)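 Caco-2 cells were seeded on transwells at 6×104 cm−2 and grown 21–23 days. From day 7 the apical medium was FBS-free with 1 mM Na-acetate, -propionate, -butyrate, -lactate or an equimolar mix (0.25 mM each); basal medium had 20% FBS; 0.1% DMSO served as control. RNA (1 µg) was reverse-transcribed. Duplex TaqMan ddPCR used 0.65 ng cDNA per reaction, with target FAM and TBP VIC. Copies/ng cDNA were derived by Poisson analysis. Four biological replicates from two seedings, each with three technical replicates; t test.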

MCT1 protein = MCT1 protein abundance by ProteinSimple WES in Caco-2 cells; type: cell-based, human; conditions: 1 mM 14 days, vs control
Caco-2 cells [2] = assay: SA transport across differentiated Caco-2 monolayers; type: in vitro ADME, human; conditions: for effect on SA transport / increase of SA in the basolateral compartment: 1 mM 14 days, vs untreated cells; for increase of SA in the basolateral compartment: n=6, P=.003
Method in brief: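 Pretreated Caco-2 transwell monolayers (1 mM apical SCFA/lactate or mix from day 7, used at 21–23 days) were equilibrated in HBSS (pH 7.4) for 30 min at 37°C; monolayers under 930 Ω cm2 TEER were excluded. Apical 1 mM MCT substrate was incubated for 30 min. Both compartments were analysed by HPLC-UV at 303 nm, with DMCA internal standard at 326 nm. Six biological replicates in duplicate; t test, P<.01.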

Caco-2 cells [3] = assay: FA transport and metabolism across differentiated Caco-2 monolayers; type: in vitro ADME, human; conditions: for effect on transepithelial transport of FA (apical to basolateral): vs untreated (abstract, discussion); for effect on FA-sul in apical compartment / increase of FA-glu in basal compartment: n=6, P<.01
Method in brief: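 Caco-2 monolayers were pretreated apically with 1 mM SCFA/lactate or mix from day 7 and used at 21–23 days after 30 min HBSS (pH 7.4) equilibration at 37°C; monolayers with TEER <930 Ω cm2 were discarded. Apical 500 µM test compound was applied for 1 h. Apical and basal samples were stabilised with ascorbic acid and spiked with acetic acid (10 mM final) and DMCA internal standard (10 µM final). LC-MS/MS MRM quantified parent and conjugates. Six biological replicates in duplicate; t test.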

MCT1 (SLC16A1) mRNA = assay: MCT1 gene expression by ddPCR in Caco-2 cells; type: cell-based, human; conditions: 1 mM 14 days, vs control
Method in brief: as §1

ABCG2 mRNA = assay: ABCG2 gene expression by ddPCR in Caco-2 cells; type: cell-based, human; conditions: vs control; for effect on ABCG2 mRNA: 1 mM 14 days; for decrease of ABCG2 mRNA: 1 mM 14 days (mix 0.25 mM each)
Method in brief: as §1

Caco-2 cells [4] = assay: Transepithelial Electrical Resistance; type: cell-based, human; conditions: 1 mM apical pretreatment 14 days, n=36; for average TEER value after pretreatment: untreated 1149±23
Method in brief: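 Caco-2 cells were seeded on transwells at 6×104 cm−2 and exposed apically from day 7 to 1 mM Na-acetate, -propionate, -butyrate, -lactate or mix in FBS-free medium (basal 20% FBS; 0.1% DMSO control). At 21–23 days, after HBSS washes and 30 min equilibration at 37°C, 10% CO2, TEER was measured with a voltohmmeter; t test.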

ABCG2 protein = ABCG2 protein abundance by ProteinSimple WES in Caco-2 cells; type: cell-based, human; conditions: vs control; for decrease of ABCG2 protein levels: 1 mM 14 days
Method in brief: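 Transwell Caco-2 monolayers received 1 mM apical SCFA/lactate or mix (0.25 mM each) from day 7 and were lysed at 21–23 days in Bicine-CHAPS with inhibitors, then BCA-quantified. For capillary WES, 1.5 mg/ml lysate was used with 95°C denaturation for 5 min. α-Tubulin loading control came from the same sample in separate capillaries. Peak areas were quantified. Mean of 3–6 biological replicates ±S.E.M.; t test.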

MCT4 protein = MCT4 protein abundance by ProteinSimple WES in Caco-2 cells; type: cell-based, human; conditions: 1 mM 14 days (mix 0.25 mM each), vs control
[5] = 1 mM 14 days, vs untreated, n=6, P<.01
[6] = 1 mM 14 days, vs untreated, n=6, P<.001

rate of appearance of HT conjugate in apical compartment (Caco-2 cells [1]; untreated cells, 1 h): 2.8 ± 0.1 pmol/min
rate of appearance of HT conjugate in basal compartment (Caco-2 cells [1]; untreated cells, 1 h): 2.53 ± 0.06 pmol/min
Structure (SMILES): COc1ccc(C2CC(=O)c3c(O)cc(O)cc3O2)cc1OS(=O)(=O)O (centres unmarked) [HT-3′-sul, hesperetin-3′-O-sulfate]

Structure (SMILES): CC(=O)[O-].[Na+] [acetate, Na-acetate]
effect on HT-3′-sul efflux to the apical direction (Caco-2 cells [1]; 1 mM 14 days, vs untreated): lower
decrease of HT-3′-glu 2 formation (Caco-2 cells [1]; [5]): 20%
decrease of UGT1A protein levels (UGT1A protein): ~ 25%
increase of MCT4 mRNA (MCT4 (SLC16A3) mRNA): ~ 20%
decrease of MCT1 protein (MCT1 protein; n=3, P<.005): ~ 30%
effect on SA transport (Caco-2 cells [2]): did not affect
effect on FA transport and metabolism (Caco-2 cells [3]; 1 mM 14 days, vs untreated): no effect
increase of MCT1 mRNA (MCT1 (SLC16A1) mRNA; n=4, P≤.02): ~ 20%
effect on ABCG2 mRNA (ABCG2 mRNA): unaffected

rate of appearance of HT conjugate in apical compartment (Caco-2 cells [1]; untreated cells, 1 h): 2.6 ± 0.06 pmol/min
rate of appearance of HT conjugate in basal compartment (Caco-2 cells [1]; untreated cells, 1 h): 1.9 ± 0.03 pmol/min
Structure (SMILES): COc1ccc([C@@H]2CC(=O)c3c(O)cc(OS(=O)(=O)O)cc3O2)cc1O [HT-7-sul, hesperetin-7-O-sulfate]

Structure (SMILES): CCCC(=O)O [butyrate, Na-butyrate]
effect on HT-3′-sul efflux to the apical direction (Caco-2 cells [1]; 1 mM 14 days, vs untreated): lower
increase of HT-7-glu in basal compartment (Caco-2 cells [1]; [5]): 23%
decrease of HT-3′-glu 2 formation (Caco-2 cells [1]; [5]): 30–40%
effect on efflux of HT-7-glu to both compartments (Caco-2 cells [1]): increased
average TEER value after pretreatment (Caco-2 cells [4]): 1066±31 Ω cm^2
decrease of average TEER values (Caco-2 cells [4]; vs untreated cells): 7%
effect on UGT1A protein (UGT1A protein): did not affect
effect on MCT4 mRNA (MCT4 (SLC16A3) mRNA; 1 mM 14 days): not affected
effect on ABCG2 protein levels (ABCG2 protein; 1 mM 14 days (mix 0.25 mM each)): not reflected in protein changes
increase of MCT1 protein (MCT1 protein; n=3, P=.01): ~ 40%
increase of SA in the basolateral compartment (Caco-2 cells [2]): 32%
effect on MCT4 protein levels (MCT4 protein): not affected
effect on transepithelial transport of FA (apical to basolateral) (Caco-2 cells [3]; 1 mM 14 days): strongly enhanced
effect on FA-sul in apical compartment (Caco-2 cells [3]; 1 mM 14 days, vs untreated): lower
increase of FA-glu in basal compartment (Caco-2 cells [3]; 1 mM 14 days, vs untreated): ~ 40%
decrease of MCT1 mRNA (MCT1 (SLC16A1) mRNA): ~ 30%
effect on ABCG2 mRNA (ABCG2 mRNA): decreased

conjugate formed (basal + apical) as share of original HT added apically (Caco-2 cells [1]; untreated cells, 1 h): 2.4%
rate of appearance of HT conjugate in apical compartment (Caco-2 cells [1]; untreated cells, 1 h): 3.87 ± 0.07 pmol/min
rate of appearance of HT conjugate in basal compartment (Caco-2 cells [1]; untreated cells, 1 h): 12.33 ± 0.57 pmol/min
Structure (SMILES): COc1ccc([C@@H]2CC(=O)c3c(O)cc(O[C@@H]4O[C@H](C(=O)O)[C@@H](O)[C@H](O)[C@H]4O)cc3O2)cc1O [HT-7-glu, Hesperetin-7-O-glucuronide]

Structure (SMILES): CC(O)C(=O)[O-].[Na+] (centres unmarked) [lactate, Na-lactate]
decrease of all HT phase II conjugates in apical compartment (Caco-2 cells [1]; 1 mM 14 days, vs untreated): 13–40%
effect on HT-3′-sul efflux to the apical direction (Caco-2 cells [1]; 1 mM 14 days, vs untreated): lower
effect on HT-3′-glu 1 in basolateral side (Caco-2 cells [1]; [5]): substantially decreased
effect on HT-3′-glu 2 in basolateral side (Caco-2 cells [1]; [5]): substantially decreased
average TEER value after pretreatment (Caco-2 cells [4]): 1232±25 Ω cm^2
increase of TEER (resistance) (Caco-2 cells [4]; vs untreated cells): 7%
decrease of UGT1A protein levels (UGT1A protein): ~ 30%
decrease of MCT4 mRNA (MCT4 (SLC16A3) mRNA; 1 mM 14 days, P<.001): 20–30%
decrease of ABCG2 protein levels (ABCG2 protein): ~ 50%
effect on SA transport (Caco-2 cells [2]): did not affect
effect on FA-sul in basolateral compartment (Caco-2 cells [3]; 1 mM 14 days, vs untreated): substantially decreased
effect on FA-sul in apical compartment (Caco-2 cells [3]; 1 mM 14 days, vs untreated): substantially decreased
decrease of MCT1 mRNA (MCT1 (SLC16A1) mRNA): 20–30%
decrease of ABCG2 mRNA (ABCG2 mRNA): 20–30%

Structure (SMILES): CCC(=O)[O-].[Na+] [propionate, Na-propionate]
effect on HT-3′-sul basolateral transport (Caco-2 cells [1]; 1 mM 14 days, vs untreated): stimulated
effect on HT-7-sul basolateral transport (Caco-2 cells [1]; 1 mM 14 days, vs untreated): stimulated
increase of HT-3′-glu 1 in basolateral side (Caco-2 cells [1]; [5]): 34%
increase of HT-7-glu in basal compartment (Caco-2 cells [1]; [5]): 42%
effect on efflux of HT-7-glu to both compartments (Caco-2 cells [1]): increased
effect on UGT1A protein (UGT1A protein): did not affect
increase of MCT4 mRNA (MCT4 (SLC16A3) mRNA): ~ 29%
decrease of ABCG2 protein levels (ABCG2 protein): ~ 40%
effect on MCT1 protein levels (MCT1 protein): without significant effects
increase of SA in the basolateral compartment (Caco-2 cells [2]): 21%
effect on MCT4 protein levels (MCT4 protein): without significant effects
effect on FA-sul in basolateral compartment (Caco-2 cells [3]; 1 mM 14 days, vs untreated): favored over efflux to the apical compartment
increase of FA-glu in apical compartment (Caco-2 cells [3]; 1 mM 14 days, vs untreated): 72%
effect on transepithelial transport of FA (apical to basolateral) (Caco-2 cells [3]; 1 mM 14 days): strongly enhanced
higher concentration of DHFA in apical compartment (Caco-2 cells [3]; [6]): 4.1 fold
higher concentration of DHFA in basal compartment (Caco-2 cells [3]; [6]): 3.4 fold
increase of FA-glu in basal compartment (Caco-2 cells [3]; 1 mM 14 days, vs untreated): 83%
effect on MCT1 gene expression (MCT1 (SLC16A1) mRNA): unchanged
decrease of ABCG2 mRNA (ABCG2 mRNA): ~ 18%

FA transported to the basal compartment (Caco-2 cells [3]; untreated cells, 500 μM FA (1 μmol) apical, 1 h): 1.73 ± 0.17 nmol/min
FA transported to basal compartment, share of added FA (Caco-2 cells [3]; untreated cells, after 1 h): 10.4%
Structure (SMILES): COc1cc(/C=C/C(=O)O)ccc1O [FA, ferulic acid]

SA transported to the basolateral side, share of original amount added apically (Caco-2 cells [2]; 1 mM SA apical, within 30 min): ~ 10%
Structure (SMILES): O=C(O)c1ccccc1O [SA, salicylic acid, reference compound]

HT transported unchanged to the basolateral compartment (Caco-2 cells [1]; cells not treated with SCFA, 20 μM HT (40 nmol) apical, 1 h): 87 ± 26 pmol/min
HT transported to basolateral compartment, share of HT added apically (Caco-2 cells [1]; cells not treated with SCFA, after 60 min incubation): 13%
Structure (SMILES): COc1ccc([C@@H]2CC(=O)c3c(O)cc(O)cc3O2)cc1O [HT, hesperetin]
